Measured values reported in ChEMBL document CHEMBL4190389, “Synthesis and activity of di- or trisubstituted N-(phenoxyalkyl)- or N-{2-[2-(phenoxy)ethoxy]ethyl}piperazine derivatives on the central nervous system” (Bioorg Med Chem Lett, 2018).
Active and inactive are the calls of the source. No cut-off for these calls is given here.

Assays:
[1] = biological target: 5-hydroxytryptamine receptor 2A (Homo sapiens, UniProt P28223); assay: Displacement of [3H]-ketanserin from recombinant human 5-HT2A receptor after 60 mins by liquid scintillation counting method
Mus musculus [2] = assay: Antidepressant-like activity in ip dosed Albino Swiss CD-1 mouse assessed as decrease in immobility time administered […] prior to test measured for last 4 mins of 6 mins observation by forced swim test (reference value: 153.9 to 201.9 secs); type: functional
[3] = biological target: T1, 5-hydroxytryptamine receptor 1A (Homo sapiens, UniProt P08908); assay: Displacement of [3H]8-OH-DPAT from human 5-HT1A receptor expressed in HEK293 cell membranes after 1 hr
T1 sequence (P08908 whole entry): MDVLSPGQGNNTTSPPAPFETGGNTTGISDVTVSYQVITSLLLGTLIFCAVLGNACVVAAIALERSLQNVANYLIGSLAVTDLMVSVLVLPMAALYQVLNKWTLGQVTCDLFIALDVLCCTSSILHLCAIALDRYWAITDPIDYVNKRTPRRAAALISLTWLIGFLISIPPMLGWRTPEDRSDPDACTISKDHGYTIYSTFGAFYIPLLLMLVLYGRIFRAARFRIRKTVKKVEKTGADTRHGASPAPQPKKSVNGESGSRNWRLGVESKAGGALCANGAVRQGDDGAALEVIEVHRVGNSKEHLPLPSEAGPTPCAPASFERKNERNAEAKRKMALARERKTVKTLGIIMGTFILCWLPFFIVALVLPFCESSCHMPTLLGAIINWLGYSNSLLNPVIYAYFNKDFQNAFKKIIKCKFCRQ

Mus musculus [4] = assay: Antidepressant-like activity in Albino Swiss CD-1 mouse assessed as immobility time at 10 mg/kg, ip administered 30 mins prior to test measured for last 4 mins of 6 mins observation by forced swim test (reference value: 153.9 to 201.9 secs); type: functional
Mus musculus [5] = assay: Toxicity in Albino Swiss CD-1 mouse assessed as death at 100 mg/kg, ip; type: organism-based; details: in vivo
Procedure, shortened: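 Deaths counted in mice during maximal electroshock (MES) seizure testing after i.p. dosing, 6 mice per dose (3 or 1 at some top doses); recorded as number dead/number tested alongside protection and rotarod motor impairment (10 rpm); untreated control group included.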

[6] = biological target: 5-hydroxytryptamine receptor 7 (Homo sapiens, UniProt P34969); assay: Displacement of [3H]LSD from recombinant human 5-HT7 receptor expressed in CHO cell membranes at 10^-5 M after 60 mins by liquid scintillation counting method
[7] = biological target: T2, Alpha-1A adrenergic receptor (Homo sapiens) (UniProt P35348); assay: Displacement of [3H]prazosin from recombinant human alpha1 adrenoceptor expressed in CHO cell membranes at 10^-5 M after 30 mins by liquid scintillation counting method
T2 sequence (whole entry): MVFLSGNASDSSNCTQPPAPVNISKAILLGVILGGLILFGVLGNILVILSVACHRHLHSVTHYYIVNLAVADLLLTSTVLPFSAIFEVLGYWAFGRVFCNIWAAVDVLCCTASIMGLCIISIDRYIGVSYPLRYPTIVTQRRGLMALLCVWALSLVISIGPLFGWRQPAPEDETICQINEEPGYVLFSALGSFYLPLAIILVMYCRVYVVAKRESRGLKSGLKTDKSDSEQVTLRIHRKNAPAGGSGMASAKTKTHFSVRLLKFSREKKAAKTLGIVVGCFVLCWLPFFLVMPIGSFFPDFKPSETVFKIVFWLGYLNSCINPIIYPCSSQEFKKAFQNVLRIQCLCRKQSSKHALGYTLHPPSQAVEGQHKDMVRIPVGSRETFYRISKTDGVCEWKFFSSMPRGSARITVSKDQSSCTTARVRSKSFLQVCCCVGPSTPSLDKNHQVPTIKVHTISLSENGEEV

[8] = Neurotoxicity in ip dosed Albino Swiss CD-1 mouse assessed as minimum dose required to induce motor impairment treated 30 mins prior to test by rotarod test; type: toxicity, organism-based; details: in vivo
Mus musculus [9] = assay: Antidepressant-like activity in Albino Swiss CD-1 mouse assessed as immobility time at 5 mg/kg, ip administered 30 mins prior to test measured for last 4 mins of 6 mins observation by forced swim test (reference value: 153.9 to 201.9 secs); type: functional
[10] = biological target: T1, 5-hydroxytryptamine receptor 1A; assay: Displacement of [3H]8-OH-DPAT from recombinant human 5-HT1A receptor expressed in HEK293 cell membranes after 60 mins by liquid scintillation counting method
[11] = Protection index, ratio of TD50 for motor impairment in ip dosed Swiss albino CD-1 mouse to ED50 for protection against 50 Hz current-induced seizures in ip dosed Swiss albino CD-1 mouse; type: toxicity, organism-based, Swiss CD-1; details: in vivo, read-out: Ratio TD50/ED50
Mus musculus [12] = assay: Anxiolytic-like activity in Albino Swiss CD-1 mouse assessed as increase in number of punished crossings at 5 mg/kg, ip administered for 30 mins prior to test measured for 1 min by four-plate test; type: functional, organism-based
Procedure, shortened: (§1)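 Four-plate test in mice, i.p., 30 min before test; vehicle 0.9% NaCl; doses 1.25–10 mg/kg; number of punished crossings counted; mean ± SEM, n = 8–10 mice per group; ANOVA F statistics.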

Mus musculus [13] = assay: Anticonvulsant activity in ip dosed Albino Swiss CD-1 mouse assessed as dose required to protect against 50 Hz current-induced seizure; type: functional; details: Swiss CD-1, ip
Mus musculus [14] = assay: Toxicity in Albino Swiss CD-1 mouse assessed as effect on locomotory activity at 1.25 to 5 mg/kg, ip administered for 30 mins prior to test measured for 1 min; type: organism-based; details: in vivo
[15] = biological target: 5-hydroxytryptamine receptor 6 (Homo sapiens, UniProt P50406); assay: Displacement of [3H]LSD from recombinant human 5-HT6 receptor expressed in CHO cells cell membranes at 10^-5 M after 60 mins by liquid scintillation counting method
Mus musculus [16] = assay: Antidepressant-like activity in Albino Swiss CD-1 mouse assessed as immobility time at 20 mg/kg, ip administered 30 mins prior to test measured for last 4 mins of 6 mins observation by forced swim test (reference value: 153.9 to 201.9 secs); type: functional
Mus musculus [17] = assay: Anxiolytic-like activity in Albino Swiss CD-1 mouse assessed as increase in number of punished crossings at 2.5 mg/kg, ip administered for 30 mins prior to test measured for 1 min by four-plate test; type: functional, organism-based; procedure, shortened: as §1

Sequence of 5-hydroxytryptamine receptor 6 (P50406 whole entry): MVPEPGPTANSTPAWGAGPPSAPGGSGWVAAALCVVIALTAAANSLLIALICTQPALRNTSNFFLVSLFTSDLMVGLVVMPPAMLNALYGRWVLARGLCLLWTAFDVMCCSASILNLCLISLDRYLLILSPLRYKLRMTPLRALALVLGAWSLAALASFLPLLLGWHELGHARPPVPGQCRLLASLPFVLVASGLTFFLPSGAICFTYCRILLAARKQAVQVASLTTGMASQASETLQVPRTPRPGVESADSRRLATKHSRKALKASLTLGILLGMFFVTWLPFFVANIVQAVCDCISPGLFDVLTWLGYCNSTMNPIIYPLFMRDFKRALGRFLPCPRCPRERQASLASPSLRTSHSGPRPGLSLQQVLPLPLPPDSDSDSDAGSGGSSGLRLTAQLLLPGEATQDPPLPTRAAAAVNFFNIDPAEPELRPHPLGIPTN
Sequence of 5-hydroxytryptamine receptor 7 (P34969 whole entry): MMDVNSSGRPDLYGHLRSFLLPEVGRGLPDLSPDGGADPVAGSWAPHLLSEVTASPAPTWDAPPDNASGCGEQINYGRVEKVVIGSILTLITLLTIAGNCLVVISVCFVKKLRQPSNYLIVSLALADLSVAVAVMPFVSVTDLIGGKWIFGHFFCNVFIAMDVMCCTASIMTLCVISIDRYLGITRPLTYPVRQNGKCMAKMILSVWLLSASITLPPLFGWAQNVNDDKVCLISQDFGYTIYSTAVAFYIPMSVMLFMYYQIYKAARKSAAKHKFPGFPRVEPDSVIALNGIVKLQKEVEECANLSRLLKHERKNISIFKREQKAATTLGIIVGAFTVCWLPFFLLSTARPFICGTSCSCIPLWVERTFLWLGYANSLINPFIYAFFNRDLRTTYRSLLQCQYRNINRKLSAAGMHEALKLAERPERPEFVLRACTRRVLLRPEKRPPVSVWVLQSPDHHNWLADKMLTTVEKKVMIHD
Sequence of 5-hydroxytryptamine receptor 2A (P28223 whole entry): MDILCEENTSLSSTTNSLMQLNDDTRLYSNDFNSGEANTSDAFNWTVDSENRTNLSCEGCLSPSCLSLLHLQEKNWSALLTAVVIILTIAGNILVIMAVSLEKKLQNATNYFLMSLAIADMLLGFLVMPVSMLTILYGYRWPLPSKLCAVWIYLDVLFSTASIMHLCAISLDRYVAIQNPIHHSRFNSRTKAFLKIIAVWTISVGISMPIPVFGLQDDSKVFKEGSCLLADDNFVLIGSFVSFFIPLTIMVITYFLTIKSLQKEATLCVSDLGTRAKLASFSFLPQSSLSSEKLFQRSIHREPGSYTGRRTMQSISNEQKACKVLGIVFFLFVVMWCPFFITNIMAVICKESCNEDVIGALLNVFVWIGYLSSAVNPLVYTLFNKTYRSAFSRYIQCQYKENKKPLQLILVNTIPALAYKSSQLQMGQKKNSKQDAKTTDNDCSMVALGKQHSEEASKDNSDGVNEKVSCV

Compound | Ki [1] [µM] | ED (Mus musculus [2]) [mg/kg] | Ki [3] [µM] | Time (Mus musculus [4]) [s] | Activity (Mus musculus [5]) | inhibition [6] | inhibition [7] | TD50 at 0.5 h [8] [mg/kg] | Time (Mus musculus [9]) [s] | Ki [10] [µM] | selectivity ratio [11] | Activity (Mus musculus [12]) | ED50 (Mus musculus [13]) [mg/kg] | Activity (Mus musculus [14]) | inhibition [15] | Time (Mus musculus [16]) [s] | Activity (Mus musculus [17])
COc1ccccc1N1CCN(CCCOc2c(C)cc(C)cc2C)CC1.Cl | 2.83 | 5 | < 0.001 |  |  |  |  |  |  |  |  |  |  |  |  |  | 
Cc1cc(C)c(OCCN2CCN(CCOCCO)CC2)c(C)c1.Cl.Cl |  |  |  | 135.3 | Non-Toxic | inactive | inactive | 85.3 | 152.5 | 3.17 | 1.88 | Active | 45.4 | Non-Toxic | inactive | 128 | Active
